The subject of series [1] is Trypanosoma cruzi. Put plainly: Antitrypanosomal activity against Trypanosoma cruzi Tulahuen trypomastigotes beta-galactosidase infected in rat H9c2 cells measured after 72 hrs by DRAQ5 DNA dye based confocal microscopic analysis. The format is functional, organism-based. The following applies: H9c2, 72 h.
A short description of series [2]: Intrinsic clearance in human liver microsomes at 0.5 uM in presence of NADPH measured up to 45 mins by UPLC/MS/MS analysis. Particulars: 0.75 h. The format is ADME, Microsome. In short, it runs like this:
(§1)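 Compound at 0.5 μM was incubated with male CD1 mouse or human liver microsomes (0.5 mg/mL in 50 mM potassium phosphate, pH 7.4). The reaction was started with excess NADPH. Samples were taken at 0 and serial times up to 45 min, quenched in acetonitrile with internal standard and analysed by UPLC/MS/MS. Clint (mL/min/g tissue) was derived from t1/2 of parent remaining. Midazolam was the positive control.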

The nature of series [3]: Selectivity index, ratio of IC50 for rat H9c2 cells to IC50 for antitrypanosomal activity against Trypanosoma cruzi Tulahuen trypomastigotes beta-galactosidase infected in rat H9c2 cells. The format is toxicity, cell-based. Particulars: read-out: Ratio IC50.
Series [4] deals with H9c2. As to the kind of experiment: Cytotoxicity against rat H9c2 cells assessed as reduction in cell viability. The format is cell-based.
Series [5] in a line: Intrinsic clearance in CD-1 mouse liver microsomes at 0.5 uM in presence of NADPH measured up to 45 mins by UPLC/MS/MS analysis. The format is ADME, Microsome. Particulars: 0.75 h. In short, it runs like this:
as §1
For orientation: Microsomes from liver hold many membrane-bound enzymes, among them those of drug oxidation.

Series [6] deals with Trypanosoma cruzi. Put plainly: Antitrypanosomal activity against Trypanosoma cruzi Tulahuen C4 trypomastigotes harboring beta-galactosidase infected in mouse 3T3 cells after 90 mins by luminescence based assay. The format is functional, organism-based. Particulars: Tulahuen C4, NIH3T3, 1.5 h.
A short description of series [7]: Drug level in C57BL/6 mouse treated with 50 mg/kg, po N-(5-Fluoro-6-(trifluoromethyl)benzothiazol-2-yl)cyclopropanecarboxamide administered as suspension via gavage assessed as compound formation after 15 mins to 24 hrs by LC-MS/Ms analysis. The format is ADME, organism-based. Particulars: in vivo. In short, it runs like this:
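Female C57BL/6 mice (n=3) were gavaged with 50 mg/kg parent compound as a 1% methylcellulose suspension. Whole blood was sampled at 15, 30, 45 min and 1, 2, 4, 8 and 24 h, diluted 1/2 with water and frozen.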

The structures appear in SMILES notation.

As usually defined, the IC50 is the concentration at which inhibition is half-maximal. Take `O=C(Nc1nc2ccc([N+](=O)[O-])cc2s1)C1CC1`: the concentration for half-maximal inhibition (IC50) in series [1] is 0.04 µM; in series [4], above 50 µM. For the same compound, the CLH in series [2] stood at 1.57 mL/min/g; in series [5], 3.06 mL/min/g. Moreover, the selectivity ratio in series [3] was above 1200.
For the compound `FC(F)(F)c1ccc2nc(N/N=C/C3CC3)sc2c1`, the IC50 was 2.4 µM in series [1] and 13 µM in series [4]. Further, the selectivity ratio in series [3] stood at 5.
As to `N#Cc1cc2nc(NC(=O)C3CC3)sc2cc1C(F)(F)F`, the IC50 in series [1] was above 50 µM; in series [4] it was 15.5 µM.
On to `O=C(CCO)Nc1nc2ccc(Cl)cc2s1`, for which the IC50 is 14 µM in series [1] and above 50 µM in series [4]. In addition, in series [3], the selectivity ratio is above 3.
On the same counts, the results for `O=C(Nc1nc2ccc(F)cc2s1)C1CC1` are 4.22 µM, above 50 µM and above 12.
As for `O=C(Nc1nc2cc(C(F)(F)F)c(F)cc2s1)C1CC1`, the IC50 worked out at 35 µM in series [1] and 46 µM in series [4]. Moreover, in series [3], the selectivity ratio was 1.
The like results for `Clc1ccc2nc(NCC3CC3)sc2c1` were, in that order, 27 µM, above 50 µM and above 2.
As to `O=C(Nc1nc2ccc(Cl)cc2s1)C1CC1`, the IC50 is 0.63 µM in series [1], 0.119 µM in series [6] and above 50 µM in series [4]. Also, the CLH in series [2] was determined as 9.57 mL/min/g; in series [5], 2.51 mL/min/g. Moreover, in series [3], the selectivity ratio is above 80.
Regarding `Cc1cc2nc(NC(=O)C3CC3)sc2cc1C(F)(F)F`, the 50% inhibitory concentration (IC50) in series [1] was determined as 26 µM; in series [4] it was 36 µM. In series [3], the selectivity ratio is 1.
On to `O=C(C1CC1)N(CCO)c1nc2ccc(Cl)cc2s1`, for which the IC50 in series [1] and in series [4] was above 50 µM in each case. Besides, the selectivity ratio in series [3] turned out to be 1.
For the compound `CN(C(=O)C1CC1)c1nc2ccc(Cl)cc2s1`, the IC50 is 25 µM in series [1] and above 50 µM in series [4]. Besides, the selectivity ratio in series [3] was above 2.
Regarding `CC(C)C(=O)Nc1nc2ccc(Cl)cc2s1`, the IC50 in series [1] was 0.41 µM; in series [4], above 50 µM. Besides, in series [3], the selectivity ratio is above 123.
The like results for `CCS(=O)(=O)c1cc2sc(NC(=O)C3CC3)nc2cc1F` were, in that order, 42 µM, above 50 µM and above 1.
With `CCN(C(=O)C1CC1)c1nc2ccc(Cl)cc2s1`, the IC50 in series [1] and in series [4] was above 50 µM each time. Moreover, the selectivity ratio in series [3] amounted to 1.
Regarding `CCCC(=O)Nc1nc2ccc(Cl)cc2s1`, the results for the 50% inhibitory concentration (IC50) in series [1] and in series [4] were 4.73 µM and above 50 µM, respectively. Further, the selectivity ratio in series [3] was above 11.
As to `CC(C)c1ccc2nc(NC(=O)C3CC3)sc2c1`, the IC50 in series [1] was 1.19 µM; in series [4] it was above 50 µM. In addition, the selectivity ratio in series [3] was above 50.
For `COc1cc2nc(NC(=O)C3CC3)sc2cc1C(F)(F)F`, the IC50 was 20 µM in series [1] and above 50 µM in series [4]. Also, in series [3], the selectivity ratio was above 2.5.
Turning to `Nc1nc2cc(F)c(C(F)(F)F)cc2s1`, the Drug metabolism result in series [7] is reported as “Metabolite_Detected”.
For the compound `CC(=O)N(CCCN(C)C)c1nc2ccc(C)cc2s1`, the IC50 in series [6] was 0.236 µM.
On to `O=C(Nc1nc2cccc(Cl)c2s1)C1CC1`, for which the values for the IC50 in series [1] and in series [4] were 24 µM and above 50 µM, respectively. Also, in series [3], the selectivity ratio is above 2.
As for `O=C(CC1CC1)Nc1nc2ccc(Cl)cc2s1`, the IC50 is 5.4 µM in series [1] and above 50 µM in series [4]. In addition, the selectivity ratio in series [3] was above 9.
For `CC(C)(C)C(=O)Nc1nc2ccc(Cl)cc2s1`, the IC50 in series [1] is 0.95 µM; in series [4], above 50 µM. Also, the selectivity ratio in series [3] was above 52.
For the compound `O=C(Nc1nc2ccc(Cl)cc2s1)C1COC1`, the IC50 was 4.4 µM in series [1] and above 50 µM in series [4]. Also, in series [3], the selectivity ratio was above 11.
The like results for `O=S(=O)(Nc1nc2ccc(C(F)(F)F)cc2s1)C1CC1` were, in that order, above 50 µM, 6.6 µM and below 0.13.
Regarding `O=C(Nc1nc2ccc(C(F)(F)F)cc2s1)C1CC1`, the values for the IC50 in series [1] and in series [4] were 0.1 µM and above 50 µM, respectively. For the same compound, the CLH turned out to be 0.94 mL/min/g in series [2] and 2.71 mL/min/g in series [5]. Besides, the selectivity ratio in series [3] is above 500.
As to `O=C(Nc1nc2ccc(Cl)cc2s1)C1CCOC1` (centres undefined), the IC50 in series [1] was 4.4 µM; in series [4] it was above 50 µM. The selectivity ratio in series [3] is above 11.
As to `CCCCN(C(=O)C1CC1)c1nc2ccc(Cl)cc2s1`, the IC50 in series [1] and in series [4] was above 50 µM in each case. In addition, the selectivity ratio in series [3] is 1.
Consider `CNS(=O)(=O)c1cc2sc(NC(=O)C3CC3)nc2cc1F`, for which the IC50 was 26 µM in series [1] and above 50 µM in series [4]. Besides, the selectivity ratio in series [3] was above 2.
Turning to `CCc1ccc2nc(NC(=O)C3CC3)sc2c1`, the IC50 is 0.14 µM in series [1] and above 50 µM in series [4]. The CLH is 10.4 mL/min/g in series [2] and 125 mL/min/g in series [5]. In addition, the selectivity ratio in series [3] was above 357.
For `CCOc1ccc2nc(NC(=O)C3CC3)sc2c1`, the IC50 in series [1] is 2.5 µM; in series [4], above 50 µM. In series [3], the selectivity ratio was above 20.
Take `CC(C)(F)C(=O)Nc1nc2cc(F)c(C(F)(F)F)cc2s1`: the IC50 in series [1] was 1 µM; in series [4], above 50 µM. Besides, in series [3], the selectivity ratio was above 50.
`Cc1ccc2nc(NC(=O)C3CC3)sc2c1`: the results for the IC50 in series [1] and in series [4] were 4.52 µM and above 50 µM, respectively. For the same compound, the selectivity ratio in series [3] is above 11.
In series [6], `CN(C)CCCN(C(=O)c1nc2ccccc2s1)c1nc2ccc(F)cc2s1` displayed a half-inhibitory concentration (IC50) of 0.1 µM.
As for `CC(C)C(=O)Nc1nc2cc(F)c(C(F)(F)F)cc2s1`, the half-maximal inhibitory concentration (IC50) in series [1] is 0.25 µM; in series [4], above 50 µM. Also, the selectivity ratio in series [3] is above 200.
With `CC(C)(F)C(=O)Nc1nc2ccc(C(F)(F)F)cc2s1`, the IC50 in series [1] is 0.13 µM; in series [4], above 50 µM. In series [3], the selectivity ratio was above 384.
For the compound `CC(C)(C)c1ccc2nc(NC(=O)C3CC3)sc2c1`, the IC50 in series [1] amounted to 7.85 µM; in series [4], 32 µM. Further, the selectivity ratio in series [3] came to 4.
Take `O=C(Nc1nc2cc(Cl)ccc2s1)C1CC1`: the IC50 in series [1] is 0.32 µM; in series [4] it was above 50 µM. In addition, in series [3], the selectivity ratio was above 158.
On the same counts, the results for `O=C(Nc1nc2ccc(Cl)cc2s1)C1CCC1` are 1.32 µM, above 50 µM and above 38.
On to `O=C(Nc1nc2ccc(OC(F)(F)F)cc2s1)C1CC1`, for which the IC50 in series [1] turned out to be 0.19 µM; in series [4], 5 µM. Besides, the selectivity ratio in series [3] is 28.
On the same counts, the results for `N#Cc1cc2sc(NC(=O)C3CC3)nc2cc1F` are 2.3 µM, above 50 µM and above 22.
Take `O=C(Nc1nc2c(Cl)cccc2s1)C1CC1`: the IC50 in series [1] and in series [4] was above 50 µM in each case.

For the origin of these results see ChEMBL document CHEMBL4321829, “Chagas Disease Drug Discovery: Multiparametric Lead Optimization against Trypanosoma cruzi in Acylaminobenzothiazole Series” (J Med Chem, 2019).
